“And” between values parts separate entries of the source, which are not always exact repeats. Equal values may be shown once.
Assays:
Fibroblast = test: Multiplex assay against human fibroblast; assay type: toxicity, cell-based; conditions: number of replicates 2
Procedure, shortened: (§1)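 Live cells were stained at seeding with Hoechst33342, BioTracker Green Microtubule Cytoskeleton Dye, MitoTracker Red and Annexin V Alexa Fluor 680. Following compound addition, they were imaged on a CQ1 microscope at 37°C and 5% CO2 and gated by CellPathfinder machine learning into Hoechst high-intensity objects or normal cells, with normal cells split into healthy, pyknosed or fragmented nuclei and pyknosed cells into mitotic or apoptotic. Tubulin, mitochondrial-mass and membrane-permeability phenotypes are per cents of healthy-nucleus cells.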

U2OS = test: Multiplex assay against U2OS; assay type: toxicity, cell-based; conditions: human, number of replicates 2; procedure, shortened: as §1
[1] = 24 h, 1 µM, compound concentration 1 uM
[2] = 24 h, 10 µM, compound concentration 10 uM
[3] = 48 h, 1 µM, compound concentration 1 uM
[4] = 48 h, 10 µM, compound concentration 10 uM
[5] = 12 h, 1 µM, compound concentration 1 uM
[6] = 12 h, 10 µM, compound concentration 10 uM

SMILES: CN1CCN(C(=O)Cc2ccc(N/C(=C3\C(=O)Nc4cc(Cl)ccc43)c3ccccc3)cc2)CC1
- Population Membrane Permeable-Phenotype (%) (Fibroblast; [1]): 5%
- Population Mitochondria Different-Phenotype (%) (Fibroblast; [1]): 0% and 2%
- Population Mitotic Cells (%) (Fibroblast; [1]): 56% and 47%
- Population Normal (%) (Fibroblast; [1]): 100%
- Population Pyknosed Nuclei (%) (Fibroblast; [1]): 20% and 19%
- Population Tubulin-Different-Phenotype (%) (Fibroblast; [1]): 12% and 10%
- Total Cell Count (Fibroblast; [1]): 193 and 174
- Population Apoptotic (%) (Fibroblast; [2]): 51% and 56%
- Population Fragmented Nuclei (%) (Fibroblast; [2]): 12% and 17%
- Population Healthy Nuclei (%) (Fibroblast; [2]): 74% and 67%
- Population Hoechst High Intensity Objects (%) (Fibroblast; [2]): 0%
- Population Membrane Permeable-Phenotype (%) (Fibroblast; [2]): 2%
- Population Mitochondria Different-Phenotype (%) (Fibroblast; [2]): 5% and 8%
- Population Mitotic Cells (%) (Fibroblast; [2]): 48% and 43%
- Population Normal (%) (Fibroblast; [2]): 100% and 99%
- Population Pyknosed Nuclei (%) (Fibroblast; [2]): 12% and 14%
- Population Tubulin-Different-Phenotype (%) (Fibroblast; [2]): 35% and 28%
- Total Cell Count (Fibroblast; [2]): 232 and 216
- Population Apoptotic (%) (Fibroblast; [3]): 64% and 72%
- Population Fragmented Nuclei (%) (Fibroblast; [3]): 12% and 16%
- Population Healthy Nuclei (%) (Fibroblast; [3]): 75% and 68%
- Population Hoechst High Intensity Objects (%) (Fibroblast; [3]): 0%
- Population Membrane Permeable-Phenotype (%) (Fibroblast; [3]): 5% and 3%
- Population Mitochondria Different-Phenotype (%) (Fibroblast; [3]): 0%
- Population Mitotic Cells (%) (Fibroblast; [3]): 36% and 27%
- Population Normal (%) (Fibroblast; [3]): 100%
- Population Pyknosed Nuclei (%) (Fibroblast; [3]): 12% and 15%
- Population Tubulin-Different-Phenotype (%) (Fibroblast; [3]): 9% and 5%
- Total Cell Count (Fibroblast; [3]): 200 and 186
- Population Apoptotic (%) (Fibroblast; [4]): 65% and 75%
- Population Fragmented Nuclei (%) (Fibroblast; [4]): 11% and 17%
- Population Healthy Nuclei (%) (Fibroblast; [4]): 76% and 65%
- Population Hoechst High Intensity Objects (%) (Fibroblast; [4]): 0%
- Population Membrane Permeable-Phenotype (%) (Fibroblast; [4]): 3% and 1%
- Population Mitochondria Different-Phenotype (%) (Fibroblast; [4]): 4% and 5%
- Population Mitotic Cells (%) (Fibroblast; [4]): 34% and 25%
- Population Normal (%) (Fibroblast; [4]): 100%
- Population Pyknosed Nuclei (%) (Fibroblast; [4]): 12% and 16%
- Population Tubulin-Different-Phenotype (%) (Fibroblast; [4]): 37% and 25%
- Total Cell Count (Fibroblast; [4]): 213 and 212
- Population Apoptotic (%) (U2OS; [5]): 100% and 55%
- Population Healthy Nuclei (%) (U2OS; [5]): 57% and 86%
- Population Hoechst High Intensity Objects (%) (U2OS; [5]): 0%
- Population Membrane Permeable-Phenotype (%) (U2OS; [5]): 8% and 3%
- Population Mitochondria Different-Phenotype (%) (U2OS; [5]): 8% and 0%
- Population Normal (%) (U2OS; [5]): 100%
- Population Pyknosed Nuclei (%) (U2OS; [5]): 7% and 10%
- Population Tubulin-Different-Phenotype (%) (U2OS; [5]): 66% and 71%
- Population Fragmented Nuclei (%) (U2OS; [6]): 3% and 12%
- Population Healthy Nuclei (%) (U2OS; [6]): 81% and 77%
- Population Hoechst High Intensity Objects (%) (U2OS; [6]): 0%
- Population Mitochondria Different-Phenotype (%) (U2OS; [6]): 0%
- Population Mitotic Cells (%) (U2OS; [6]): 43% and 100%
- Population Normal (%) (U2OS; [6]): 100%
- Population Pyknosed Nuclei (%) (U2OS; [6]): 14% and 9%
- Population Tubulin-Different-Phenotype (%) (U2OS; [6]): 55% and 33%
- Population Apoptotic (%) (U2OS; [1]): 66% and 69%
- Population Healthy Nuclei (%) (U2OS; [1]): 64% and 88%
- Population Hoechst High Intensity Objects (%) (U2OS; [1]): 0%
- Population Mitochondria Different-Phenotype (%) (U2OS; [1]): 12% and 0%
- Population Mitotic Cells (%) (U2OS; [1]): 33% and 30%
- Population Normal (%) (U2OS; [1]): 100% and 99%
- Population Pyknosed Nuclei (%) (U2OS; [1]): 16% and 9%
- Population Tubulin-Different-Phenotype (%) (U2OS; [1]): 79% and 73%
- Population Apoptotic (%) (U2OS; [2]): 33% and 62%
- Population Fragmented Nuclei (%) (U2OS; [2]): 0% and 4%
- Population Healthy Nuclei (%) (U2OS; [2]): 90% and 82%
- Population Hoechst High Intensity Objects (%) (U2OS; [2]): 0%
- Population Membrane Permeable-Phenotype (%) (U2OS; [2]): 10% and 2%
- Population Mitochondria Different-Phenotype (%) (U2OS; [2]): 10% and 3%
- Population Mitotic Cells (%) (U2OS; [2]): 66% and 37%
- Population Normal (%) (U2OS; [2]): 100% and 99%
- Population Pyknosed Nuclei (%) (U2OS; [2]): 9% and 12%
- Population Tubulin-Different-Phenotype (%) (U2OS; [2]): 58% and 59%
- Population Apoptotic (%) (U2OS; [3]): 75% and 58%
- Population Healthy Nuclei (%) (U2OS; [3]): 75% and 89%
- Population Hoechst High Intensity Objects (%) (U2OS; [3]): 0%
- Population Membrane Permeable-Phenotype (%) (U2OS; [3]): 6% and 0%
- Population Mitochondria Different-Phenotype (%) (U2OS; [3]): 3% and 0%
- Population Mitotic Cells (%) (U2OS; [3]): 25% and 41%
- Population Normal (%) (U2OS; [3]): 100% and 99%
- Population Pyknosed Nuclei (%) (U2OS; [3]): 9% and 7%
- Population Tubulin-Different-Phenotype (%) (U2OS; [3]): 83% and 85%
- Population Apoptotic (%) (U2OS; [4]): 83% and 75%
- Population Fragmented Nuclei (%) (U2OS; [4]): 5% and 3%
- Population Healthy Nuclei (%) (U2OS; [4]): 84% and 87%
- Population Hoechst High Intensity Objects (%) (U2OS; [4]): 0%
- Population Membrane Permeable-Phenotype (%) (U2OS; [4]): 2%
- Population Mitochondria Different-Phenotype (%) (U2OS; [4]): 8% and 1%
- Population Mitotic Cells (%) (U2OS; [4]): 16% and 24%
- Population Normal (%) (U2OS; [4]): 100%
- Population Pyknosed Nuclei (%) (U2OS; [4]): 10% and 8%
- Population Tubulin-Different-Phenotype (%) (U2OS; [4]): 69% and 66%
